The text below walks through data of ChEMBL document CHEMBL1154566, “Quadranosides I-V, new triterpene glucosides from the seeds of Combretum quadrangulare” (2000).

Calls of active or inactive are those of the source. The rule behind the calls is not given here.

Type in all cases: functional
Experiment [1] relates to Hepatocyte. The experiment in a line: Hepatoprotective activity against mouse hepatocytes assessed as inhibition of D-galactosamine/TNFalpha-induced cell death at 50 uM after 18 hrs by MTT assay. In short, it runs like this:
(§1)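 Primary cultured mouse hepatocytes in Williams' E medium with 10% calf serum, penicillin G, streptomycin, 100 µM dexamethasone and 50 ng/mL insulin, seeded at 10^5 cells/well and preincubated 2 h. The medium was then replaced with fresh medium holding 0.5 mM D-GalN plus test sample.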

Experiment [2] deals with Hepatocyte. Put plainly: Hepatoprotective activity against mouse hepatocytes assessed as inhibition of D-galactosamine/TNFalpha-induced cell death at 100 uM after 18 hrs by MTT assay. In a few lines:
as §1
For orientation: Tetrazolium assays rely on reduction of a dye to a coloured formazan, in cell work by metabolically active cells.

The subject of experiment [3] is Hepatocyte. Put plainly: Hepatoprotective activity against mouse hepatocytes assessed as inhibition of D-galactosamine/TNFalpha-induced cell death at 200 uM after 18 hrs by MTT assay. In short, it runs like this:
as §1

The test system of experiment [4] is Hepatocyte. Put plainly: Hepatoprotective activity against mouse hepatocytes assessed as inhibition of D-galactosamine/TNFalpha-induced cell death at 25 uM after 18 hrs by MTT assay. In a few lines: as §1

As to `CC1=C(C)[C@H]2C3=CC[C@@H]4[C@@]5(C)C[C@@H](O)[C@H](O)[C@@](C)(CO)[C@@H]5CC[C@@]4(C)[C@]3(C)CC[C@@]2(C(=O)O[C@@H]2O[C@H](CO)[C@@H](O)[C@H](O)[C@H]2O)CC1`, the inhibition at 50 µM in experiment [1] came to 8.3%. Moreover, in experiment [2], the inhibition at 100 µM was determined as 25%. Also, the inhibition at 200 µM in experiment [3] is 15%.

Take `C[C@H]1[C@H](C)CC[C@]2(C(=O)O[C@@H]3O[C@H](CO)[C@@H](O)[C@H](O)[C@H]3O)CC[C@]3(C)C(=CC[C@@H]4[C@@]5(C)C[C@@H](O)[C@H](O)[C@@](C)(CO)[C@@H]5CC[C@]43C)[C@H]12`: the result in experiment [4], in experiment [1], in experiment [2] and in experiment [3] was inactive.

In the case of `Oc1cc(O)c2c(c1)O[C@H](c1ccc(O)c(O)c1)[C@H](O)C2` [(-)-EPICATECHIN], in experiment [1], the inhibition at 50 µM worked out at 38%. In addition, the inhibition at 100 µM in experiment [2] came out at 58.1%. For the same molecule, the inhibition at 200 µM in experiment [3] was 98.9%.

On to `CC1(C)CC[C@]2(C(=O)O)CC[C@]3(C)C(=CC[C@@H]4[C@@]5(C)C[C@@H](O)[C@H](O)[C@@](C)(CO)[C@@H]5CC[C@]43C)[C@@H]2[C@@H]1O` [ARJUNGENIN], for which the inhibition at 50 µM in experiment [1] came out at 31.8%. The inhibition at 100 µM in experiment [2] came to 37%. For the same molecule, in experiment [3], the inhibition at 200 µM worked out at 46.2%.

Take `CC1(C)CC[C@]2(C(=O)O[C@@H]3O[C@H](CO)[C@@H](O)[C@H](O)[C@H]3O)CC[C@]3(C)C(=CC[C@@H]4[C@@]5(C)C[C@@H](O)[C@H](O)[C@@](C)(CO)[C@@H]5CC[C@]43C)[C@@H]2[C@@H]1O` [ARJUNGLUCOSIDE I]: in experiment [1], the inhibition at 50 µM was 10.1%. The inhibition at 100 µM in experiment [2] was 31.5%. In addition, in experiment [3], the inhibition at 200 µM worked out at 32.7%.

`Oc1cc(O)c2c(c1)O[C@H](c1cc(O)c(O)c(O)c1)[C@@H](O)C2` [GALLOCATECHIN]: in experiment [1], the inhibition at 50 µM was found to be 19.7%. The inhibition at 100 µM in experiment [2] came to 30.3%. For the same molecule, the inhibition at 200 µM in experiment [3] amounted to 33.5%.

As for `C[C@@]1(CO)CC[C@]2(C(=O)O[C@@H]3O[C@H](CO)[C@@H](O)[C@H](O)[C@H]3O)CC[C@]3(C)C(=CC[C@@H]4[C@@]5(C)C[C@@H](O)[C@H](O)[C@@](C)(CO)[C@@H]5CC[C@]43C)[C@@H]2C1` [QUADRANOSIDE III], the inhibition at 25 µM in experiment [4] worked out at 15.1%. In addition, the inhibition at 50 µM in experiment [1] is 8%. Moreover, the inhibition at 100 µM in experiment [2] is 17.8%. In experiment [3], the inhibition at 200 µM was determined as 35.5%.

As for `C=C(C)[C@@H]1CC[C@]2(C(=O)O[C@@H]3O[C@H](CO)[C@@H](O)[C@H](O)[C@H]3O)CC[C@]3(C)[C@H](CC[C@@H]4[C@@]5(C)C[C@@H](O)[C@H](O)[C@@](C)(CO)[C@@H]5[C@H](O)C[C@]43C)[C@@H]12` [QUADRANOSIDE II], in experiment [4], the inhibition at 25 µM came out at 32%. Moreover, the inhibition at 50 µM in experiment [1] was found to be 40.9%. The inhibition at 100 µM in experiment [2] worked out at 46.1%. Besides, the inhibition at 200 µM in experiment [3] worked out at 83.6%.

For the molecule `C=C(C)[C@@H]1CC[C@]2(C(=O)O[C@@H]3O[C@H](CO)[C@@H](O)[C@H](O)[C@H]3O)CC[C@]3(C)[C@H](CC[C@@H]4[C@@]5(C)C[C@@H](O)[C@H](O)C(C)(C)[C@@H]5[C@H](O)C[C@]43C)[C@@H]12` [QUADRANOSIDE I], the inhibition at 25 µM in experiment [4] is 6.3%. Further, the inhibition at 50 µM in experiment [1] turned out to be 37.6%. In addition, the inhibition at 100 µM in experiment [2] came out at 29.7%. Further, the inhibition at 200 µM in experiment [3] came to 71.2%.

On to `CC1=C2C3=CC[C@@H]4[C@@]5(C)C[C@@H](O)[C@H](O)[C@@](C)(CO)[C@@H]5[C@H](O)C[C@@]4(C)[C@]3(C)CC[C@@]2(C(=O)O[C@@H]2O[C@H](CO)[C@@H](O)[C@H](O)[C@H]2O)CC[C@H]1C` [QUADRANOSIDE V], for which the inhibition at 25 µM in experiment [4] worked out at 59.3%. Besides, the inhibition at 50 µM in experiment [1] was determined as 67.5%. In experiment [2], the inhibition at 100 µM is 77.7%. Also, the inhibition at 200 µM in experiment [3] was 80.1%.

On to `COc1cc(C2Oc3cc([C@H]4Oc5cc(O)cc(O)c5C(=O)[C@@H]4O)ccc3OC2CO)ccc1O` (some centres undefined) [SILIBININ], for which the inhibition at 25 µM in experiment [4] came out at 38.1%. Moreover, the inhibition at 50 µM in experiment [1] stood at 61.2%. Besides, in experiment [2], the inhibition at 100 µM worked out at 96.5%. For the same molecule, in experiment [3], the inhibition at 200 µM is 70.8%.

For orientation: inhibition means the share of the control response that was lost under treatment.
